This is an account of results in ChEMBL document CHEMBL4359913, “Identification and characterization of benzo[d]oxazol-2(3H)-one derivatives as the first potent and selective small-molecule inhibitors of chromodomain protein CDYL” (Eur J Med Chem, 2019).

Calls of active or inactive are those of the source. The rule behind the calls is not given here. Where a SMILES comes first, the peptide text is derived from it. [ ]: non-standard residue; d: D form. The star is where a group is joined. Benzoyl(4-tBu) = CC(C)(C)c1ccc(C(=O)*)cc1; Lys(Et2) = CCN(CC)CCCC[C@H](N)C(=O)O Where only a bound is given, the exact number is not on record here.

In one test the test system is HEK-293T. Kind of test: Cytotoxicity against human HEK293T cells assessed as reduction in cell viability incubated for 24 hrs by CCK8 assay.
Test [1] concerns the target T1, Chromodomain Y-like protein (Homo sapiens, UniProt Q9Y232).
T1 sequence (Q9Y232 whole entry): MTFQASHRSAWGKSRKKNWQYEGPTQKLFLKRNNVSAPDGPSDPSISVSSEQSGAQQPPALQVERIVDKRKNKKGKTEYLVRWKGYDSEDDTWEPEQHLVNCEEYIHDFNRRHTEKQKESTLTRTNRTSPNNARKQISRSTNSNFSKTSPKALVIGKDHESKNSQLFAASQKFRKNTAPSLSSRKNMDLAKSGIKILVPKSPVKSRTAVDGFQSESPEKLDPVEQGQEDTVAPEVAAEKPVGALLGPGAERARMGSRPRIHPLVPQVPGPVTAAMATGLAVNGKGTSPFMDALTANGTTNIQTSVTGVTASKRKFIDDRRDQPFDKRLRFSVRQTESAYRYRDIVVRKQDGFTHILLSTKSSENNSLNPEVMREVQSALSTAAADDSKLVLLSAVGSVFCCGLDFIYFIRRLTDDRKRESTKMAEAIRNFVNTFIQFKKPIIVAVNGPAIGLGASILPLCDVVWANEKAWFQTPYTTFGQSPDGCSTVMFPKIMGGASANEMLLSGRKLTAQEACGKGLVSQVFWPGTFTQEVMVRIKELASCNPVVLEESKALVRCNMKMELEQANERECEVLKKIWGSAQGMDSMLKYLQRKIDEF
Kind of test: Binding affinity to recombinant human N-terminal GST-tagged CDYL (1 to 60 residues) expressed in Escherichia coli […] by SPR analysis. The method, boiled down: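 GST-tagged chromodomain expressed in E. coli BL21 with 0.2 mM IPTG at 28 °C for 6 h. Purified on GSTrap, tag removed with PreScission protease. Amine-coupled to CM5 chip at pH 4.0–4.5 (5000–10000 RU). Compound run as a 1.5- or 2-fold series from 100 µM in PBSP with 5% DMSO, 25 °C, 30 µL/min, 60 s association and 60 s dissociation.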
(In general: Surface plasmon resonance follows binding to a sensor surface in real time, without labels.)

The subject of another test is SH-SY5Y. Kind of test: Cytotoxicity against human SH-SY5Y cells assessed as reduction in cell viability incubated for 24 hrs by CCK8 assay. Background: Tetrazolium assays rely on reduction of a dye to a coloured formazan, in cell work by metabolically active cells.
In test [2] the target is T2, Testis-specific chromodomain protein Y 1 (Homo sapiens, UniProt Q9Y6F8).
T2 sequence (Q9Y6F8 whole entry): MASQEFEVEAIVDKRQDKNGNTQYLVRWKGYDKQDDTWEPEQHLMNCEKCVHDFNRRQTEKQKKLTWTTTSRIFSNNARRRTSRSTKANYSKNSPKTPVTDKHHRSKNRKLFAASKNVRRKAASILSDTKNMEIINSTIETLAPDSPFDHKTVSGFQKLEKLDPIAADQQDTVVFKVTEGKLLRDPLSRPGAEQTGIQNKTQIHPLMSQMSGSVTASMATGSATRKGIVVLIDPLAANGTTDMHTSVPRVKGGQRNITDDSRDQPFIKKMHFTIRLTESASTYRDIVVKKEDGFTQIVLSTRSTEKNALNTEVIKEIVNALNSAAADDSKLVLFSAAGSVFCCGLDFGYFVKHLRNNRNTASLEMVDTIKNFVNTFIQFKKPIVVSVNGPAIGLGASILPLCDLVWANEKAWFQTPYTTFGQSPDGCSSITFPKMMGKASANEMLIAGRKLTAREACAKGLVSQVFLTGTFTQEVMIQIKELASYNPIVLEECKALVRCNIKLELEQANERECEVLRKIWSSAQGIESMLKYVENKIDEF
Kind of test: Binding affinity to recombinant human N-terminal GST-tagged CDY1 (1 to 65 residues) expressed in Escherichia coli […] by SPR analysis. An outline of the steps: (§1)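 Chromodomain expressed with N-terminal GST tag in E. coli BL21 (IPTG 0.2 mM at OD600 0.6–0.8, 28 C for 6 h), GSTrap purified, tag cleaved by PreScission protease, amine-coupled to CM5 chip at pH 4.0–4.5 (5000–10000 RU). […] Mean ± SD of at least two replicates, each in duplicate.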

Test [3] concerns the target T3, Chromodomain Y-like protein (Homo sapiens) (UniProt Q9Y232).
T3 sequence (whole entry): T1 sequence (Q9Y232 whole entry)
Kind of test: Effect on CDYL-mediated MYT1 mRNA expression in human SH-SY5Y cells up to 200 uM incubated for 24 hrs by RT-qPCR analysis. Format: cell-based.

For test [4], the target named is T3, Chromodomain Y-like protein (Homo sapiens). Kind of test: Effect on CDYL-mediated MYT1 mRNA expression in human HEK293T cells up to 200 uM incubated for 24 hrs by RT-qPCR analysis. Format: cell-based. (In general: Quantitative PCR measures a nucleic acid by following its amplification.)
The target is the same in test [5]. Kind of test: Inhibition of CDYL in human HEK293T cells assessed as increase in MYT1 mRNA expression at 50 to 200 uM incubated for 24 hrs by RT-qPCR analysis. Format: cell-based. The method, boiled down: (§2)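 SH-SY5Y or HEK-293T cells grown in DMEM with 10% FBS and treated with compound for 24 h. mRNA quantified by SYBR green RT-qPCR after DNase treatment, 2^-ΔΔCt method with GAPDH as reference, relative to DMSO. Mean ± S.E.M. of triplicate experiments, Student's t-test.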

For test [6] the target is unchanged. Kind of test: Inhibition of CDYL in human SH-SY5Y cells assessed as increase in MYT1 mRNA expression incubated for 24 hrs by RT-qPCR analysis. Format: cell-based. The method, boiled down: as §2
Test [7] has the same target. Kind of test: Inhibition of CDYL in human SH-SY5Y cells assessed as increase in VGF mRNA expression incubated for 24 hrs by RT-qPCR analysis. Format: cell-based. The method, boiled down: as §2
In test [8] the target is T4, Chromobox protein homolog 7 (Homo sapiens, UniProt O95931).
T4 sequence (O95931 whole entry): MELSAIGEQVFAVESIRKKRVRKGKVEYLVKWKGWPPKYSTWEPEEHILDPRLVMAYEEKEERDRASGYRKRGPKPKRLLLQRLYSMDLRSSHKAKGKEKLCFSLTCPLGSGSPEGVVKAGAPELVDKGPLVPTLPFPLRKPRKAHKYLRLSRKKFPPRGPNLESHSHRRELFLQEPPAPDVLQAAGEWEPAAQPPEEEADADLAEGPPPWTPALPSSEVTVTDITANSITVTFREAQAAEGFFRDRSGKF
Kind of test: Binding affinity to recombinant human N-terminal GST-tagged CBX7 (1 to 62 residues) expressed in Escherichia coli […] by SPR analysis. The method, boiled down:
as §1

Test [9] concerns the target T3, Chromodomain Y-like protein (Homo sapiens). Kind of test: Inhibition of CDYL in human SH-SY5Y cells assessed as increase in BDNF mRNA expression incubated for 24 hrs by RT-qPCR analysis. Format: cell-based. An outline of the steps: as §2
Test [10] shares this target. Kind of test: Inhibition of CDYL in human HEK293T cells assessed as increase in VGF mRNA expression at 50 to 200 uM incubated for 24 hrs by RT-qPCR analysis. Format: cell-based. The method, boiled down:
as §2

Test [11] has the same target. Kind of test: Inhibition of CDYL in human HEK293T cells assessed as increase in BDNF mRNA expression at 50 to 200 uM incubated for 24 hrs by RT-qPCR analysis. Format: cell-based. The method, boiled down: as §2
For test [12] the target is unchanged. Kind of test: Inhibition of CDYL in human SH-SY5Y cells assessed as increase in MYT1 mRNA expression at 100 uM incubated for 24 hrs by RT-qPCR analysis. It counts as cell-based. An outline of the steps:
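SH-SY5Y cells exposed to 100 µM compound for 24 h. MYT1 mRNA measured by RT-qPCR: DNase treatment, SYBR green, 2^-ΔΔCt with GAPDH as internal control. Mean ± S.E.M. of triplicate experiments.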

For test [13] the target is unchanged. Kind of test: Inhibition of CDYL in human SH-SY5Y cells assessed as VGF mRNA expression at 50 to 200 uM incubated for 24 hrs by RT-qPCR analysis. It counts as cell-based. An outline of the steps:
as §2

The target is the same in test [14]. Kind of test: Inhibition of CDYL in human SH-SY5Y cells assessed as MYT1 mRNA expression at 50 to 200 uM incubated for 24 hrs by RT-qPCR analysis. It counts as cell-based. An outline of the steps: as §2
Test [15] has the same target. Kind of test: Inhibition of CDYL in human SH-SY5Y cells assessed as BDNF mRNA expression at 50 to 200 uM incubated for 24 hrs by RT-qPCR analysis. Format: cell-based. An outline of the steps:
as §2

What is called IC50 is the concentration that inhibits the measured activity by half. One may read the Kd as the constant that tells how readily two partners part at equilibrium. As for `COc1cccc(C(=O)/C=C2\C(=O)Nc3ccc(Cl)cc32)c1`, the IC50 in the test with HEK-293T was found to be 16.6 µM; with SH-SY5Y, 21.5 µM. Also, the Kd was found to be 15.4 µM in test [1] and 10.3 µM in [2].
As for `CCN(CC)CCCC[C@H](NC(=O)[C@H](CC(C)C)NC(=O)[C@H](C)NC(=O)[C@H](Cc1ccccc1)NC(=O)c1ccc(C(C)(C)C)cc1)C(=O)N[C@@H](CO)C(=O)OC` ({Benzoyl(4-tBu)}-FAL[Lys(Et2)]S-OMe), the result in test [3] and in [4] was inactive. Besides, the Kd in [1] amounted to 5.6 µM.
Turning to `COc1cccc(C(=O)CC2C(=O)Nc3ccc(Cl)cc32)c1` (racemic), the IC50 in the test on HEK-293T stood at 36.9 µM; with SH-SY5Y, 43.4 µM. In addition, the Kd is 1.2 µM in [1] and over 200 µM in test [2].
Take `O=C(Cn1c(=O)oc2ccccc21)c1ccc2ccccc2c1`: the result in test [5], in test [10] and in test [11] was Active. For the same compound, the Activity result in [6], in [7] and in test [9] was “Dose-dependent effect” each time. Further, the figures for the Kd in [1], in [8] and in test [2] were 2.6 µM, 14.2 µM and 41.7 µM, respectively.
On to `CCc1ccc(C(=O)CC2(O)C(=O)Nc3ccc(Cl)cc32)cc1` (centres undefined), for which the result in test [12] was Active. The Kd stood at 55.6 µM in test [1], 12.1 µM in [8] and 33.5 µM in test [2].
Consider `O=C(Cn1c(=O)oc2ccccc21)N1CCC(N2CCCCC2)CC1`, for which the Kd in test [1] turned out to be 11.8 µM; in test [8] it was 13.5 µM; in test [2], 51.1 µM.
In the case of `COc1ccc2oc(=O)n(CC(=O)N3CCC(N4CCCC4)CC3)c2c1`, the outcome in test [5], in test [13], in test [14], in [15], in test [10] and in test [11] was inactive. Further, the Kd came out at 12.5 µM in test [1] and 8.2 µM in [8].
For `COc1cccc(C(=O)CC2(O)C(=O)Nc3ccc(Cl)cc32)c1` (racemic), in test [6], the Activity result was “Dose-dependent effect”. Also, the IC50 in the test on HEK-293T is 56.1 µM; with SH-SY5Y it was 68.1 µM. In addition, the Kd is 4.9 µM in [1] and 84.4 µM in test [8].
With `COc1cccc(C(=O)Cn2c(=O)[nH]c3ccc(Cl)cc32)c1`, the IC50 in the test with HEK-293T and with SH-SY5Y was over 200 µM in each case. Further, the Kd in [1] is 14.8 µM; in test [8], 28.9 µM; in test [2], 70.4 µM.
With `CCN(CC)C1CCN(C(=O)Cn2c(=O)oc3ccc(F)cc32)CC1`, the values for the Kd in test [1], in [8] and in test [2] were 2.8 µM, 2.8 µM and 4.5 µM, respectively.
Consider `COc1cccc(C(=O)Cn2c(=O)oc3ccc(OC)cc32)c1`, for which the Kd in test [1] was found to be 7.7 µM; in [8], 17.2 µM; in test [2], 15.6 µM.
For `O=C(Cn1c(=O)oc2ccc(F)cc21)c1ccc2ccccc2c1`, in that order: 20.1 µM, 40.2 µM and 210 µM.
